Results taken from ChEMBL document CHEMBL1142507, “Novel potent and selective Ca2+ release-activated Ca2+ (CRAC) channel inhibitors. Part 3: synthesis and CRAC channel inhibitory activity of 4'-[(trifluoromethyl)pyrazol-1-yl]carboxanilides” (Bioorg Med Chem, 2008).
pIC50: −log10 of the molar value.

Columns and labels:
Jurkat [1] = assay: Selectivity ratio of IC50 for VOC channel in […] PC12-h5 cells over IC50 for CRAC channel in human Jurkat cells
[2] = Inhibition of CRAC channel-mediated calcium influx in human Jurkat cells; assay type: cell-based
In short: (§1)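 Jurkat cells (2 × 10⁶ cells/ml) loaded with 1 µM Fura-2/AM for 45 min at room temperature in HEPES buffer pH 7.4 (NaCl 137, KCl 5.8, MgCl₂ 1, CaCl₂ 2.5, glucose 5, HEPES 10 mM), then washed. Thapsigargin-induced Ca²⁺ influx read by 340/380 nm excitation, 500 nm emission, with cell-free compound fluorescence subtracted. IC50 taken from percent inhibition.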

Mus musculus = assay: Inhibition of trinitrochlorobenzene-induced contact hypersensitivity in 1 hr before pretreated CD1 mouse assessed as ear swelling at 30 mg/kg, po; assay type: functional
In short: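 Mice challenged with TNCB on both sides of the ear pinna. Compound given orally 1 h before TNCB exposure, with 0.5% MC vehicle given orally to control animals. Ear thickness measured by dial gauge 24 h after challenge and swelling calculated from the pre-exposure value.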

PC-12 = assay: Inhibition of VOC channel-mediated calcium influx in […] PC12-h5 cells at 10 uM; assay type: cell-based; details: Rattus norvegicus
In short: (§2)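 PC12-h5 cells (1 × 10⁶ cells/ml) loaded with 1 µM Fura-2/AM for 45 min at room temperature in HEPES buffer pH 7.4, then washed. Depolarized with 50 mM KCl for 20 min. Intracellular Ca²⁺ measured at the 20 min endpoint from the 340/380 nm excitation ratio (500 nm emission), with compound autofluorescence subtracted.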

Jurkat [3] = assay: Inhibition of PHA-induced IL2 production in human Jurkat T lymphocytes; assay type: functional, cell-based
In short: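 Jurkat T cells (5 × 10⁶ cells/ml) stimulated with PHA (20 µg/ml) for 20 h. IL-2 in the supernatant quantified by human IL-2 ELISA.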

[4] = Inhibition of VOC channel-mediated calcium influx in […] PC12-h5 cells; assay type: cell-based; details: Rattus norvegicus, PC-12
In short: as §2

Jurkat [5] = assay: Inhibition of CRAC channel-mediated calcium influx in human Jurkat cells at 10 uM; assay type: cell-based
In short: as §1

Rattus norvegicus = assay: Inhibition of ovalbumin-induced airway eosinophilia in BN rat po dosed 1 hr before antigen challenge assessed as number of eosinophils in bronchoalveolar levage fluid after 24 hrs; assay type: functional; details: Lung
In short: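 Sensitized rats were challenged 3 weeks later with aerosolized 1% (w/v) ovalbumin for 15 min. Compound given orally 1 h before exposure. BAL performed 24 h after challenge. Total white cells counted with a blood cell counter. Eosinophils identified morphologically on smears and eosinophil number per animal calculated. ED50 derived.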

## Cc1nnsc1C(=O)Nc1ccc(-n2nc(C(F)(F)F)cc2C)cc1
Jurkat [1]
  Ratio IC50: > 45
[2]
  pIC50: 6.66
Mus musculus
  inhibition in vivo at 30 mg/kg: 24%
PC-12
  inhibition: 46%
Jurkat [3]
  pIC50: 7.74

## O=C(Nc1ccc(-n2nc(C(F)(F)F)cc2C(F)(F)F)cc1)c1ccncc1
Jurkat [1]
  Ratio IC50: 42
[2]
  pIC50: 6.62
Mus musculus
  inhibition in vivo at 30 mg/kg: 25%
[4]
  pIC50: 5.00
Jurkat [3]
  pIC50: 7.80

## Cc1cncc(C(=O)Nc2ccc(-n3nc(C(F)(F)F)cc3C(F)(F)F)cc2)c1
Jurkat [1]
  Ratio IC50: 15
[2]
  pIC50: 6.68
[4]
  pIC50: 5.51

## O=C(Nc1ccc(-n2nc(C(F)(F)F)cc2C(F)(F)F)cc1)c1cncc(Br)c1
Jurkat [1]
  Ratio IC50: > 67
[2]
  pIC50: 6.82
Mus musculus
  inhibition in vivo at 30 mg/kg: 17%
PC-12
  inhibition: 29%
Jurkat [3]
  pIC50: 7.62

## Cc1nnsc1C(=O)Nc1ccc(-n2nc(C(F)(F)F)c3c2CCC3)cc1
Jurkat [1]
  Ratio IC50: 8.8
[2]
  pIC50: 6.40
[4]
  pIC50: 5.46

## O=C(Nc1ccc(-n2nc(C(F)(F)F)cc2C(F)(F)F)cc1)c1c[nH]cn1
Jurkat [5]
  inhibition: 29%

## O=C(Nc1ccc(-n2nc(C(F)(F)F)cc2C(F)(F)F)cc1)c1cncs1
Jurkat [1]
  Ratio IC50: 10
[2]
  pIC50: 6.02
[4]
  pIC50: 5.00

## Cc1ccc(C(=O)Nc2ccc(-n3nc(C(F)(F)F)cc3C(F)(F)F)cc2)cn1
Jurkat [1]
  Ratio IC50: > 45
[2]
  pIC50: 6.66
Mus musculus
  inhibition in vivo at 30 mg/kg: 46%
PC-12
  inhibition: 27%
Jurkat [3]
  pIC50: 7.03

## Cc1nnsc1C(=O)Nc1ccc(-n2nc(C(F)(F)F)cc2Cl)cc1
Jurkat [1]
  Ratio IC50: 35
[2]
  pIC50: 7.09
Mus musculus
  inhibition in vivo at 30 mg/kg: 42%
[4]
  pIC50: 5.54
Jurkat [3]
  pIC50: 7.82

## O=C(Nc1ccc(-n2nc(C(F)(F)F)cc2C(F)(F)F)cc1)c1cccnc1O
[2]
  pIC50: 5.48

## O=C(Nc1ccc(-n2nc(C(F)(F)F)cc2C(F)(F)F)cc1)c1cncc(Cl)c1
Jurkat [1]
  Ratio IC50: > 91
[2]
  pIC50: 6.96
Mus musculus
  inhibition in vivo at 30 mg/kg: 42%
PC-12
  inhibition: 31%
Jurkat [3]
  pIC50: 7.47

## O=C(Nc1ccc(-n2nc(C(F)(F)F)cc2C(F)(F)F)cc1)c1cncc(F)c1
Jurkat [1]
  Ratio IC50: > 130
[2]
  pIC50: 7.11
Mus musculus
  inhibition in vivo at 30 mg/kg: 44%
PC-12
  inhibition: 27%
Jurkat [3]
  pIC50: 7.74

## Cc1nnsc1C(=O)Nc1ccc(-n2nc(C(F)(F)F)cc2C#N)cc1
Jurkat [1]
  Ratio IC50: > 45
[2]
  pIC50: 6.66
PC-12
  inhibition: 45%

## Cc1nnsc1C(=O)Nc1ccc(-n2nc(C(F)(F)F)cc2Br)cc1
Jurkat [1]
  Ratio IC50: 28
[2]
  pIC50: 7.04
Mus musculus
  inhibition in vivo at 30 mg/kg: 8.3%
[4]
  pIC50: 5.59
Jurkat [3]
  pIC50: 8.23

## Cc1cc(C)c(C(=O)Nc2ccc(-n3nc(C(F)(F)F)cc3C(F)(F)F)cc2)cn1
Jurkat [1]
  Ratio IC50: > 34
[2]
  pIC50: 6.54
Mus musculus
  inhibition in vivo at 30 mg/kg: 64%
PC-12
  inhibition: 41%
Rattus norvegicus
  ED50: 1.3 mg/kg
Jurkat [3]
  pIC50: 7.48

## COc1ncccc1C(=O)Nc1ccc(-n2nc(C(F)(F)F)cc2C(F)(F)F)cc1
Jurkat [1]
  Ratio IC50: 24
[2]
  pIC50: 6.92
[4]
  pIC50: 5.54
